Screening data deposited in PubChem by The Scripps Research Institute Molecular Screening Center.
Only some compounds are listed: those with a hit (about 2.4% of all), similar ones and a draw of the others.
MC4R antagonist – blocks human MC4R cAMP signaling; P32245; MC4R-expressing cells, MTII-stimulated cAMP, LANCE TR-FRET; inhibition, % at 6.5 µM; 0.48% of 360,000 active;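 active = inhibition above its plate's cutoff, the mean of tested wells on that plate plus 3 SD, cut at about 29% in these data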;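 note: 0% = Melanotan II alone and 100% = Melanotan II plus saturating MCL0020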
Target sequence (P32245 whole entry, looked up): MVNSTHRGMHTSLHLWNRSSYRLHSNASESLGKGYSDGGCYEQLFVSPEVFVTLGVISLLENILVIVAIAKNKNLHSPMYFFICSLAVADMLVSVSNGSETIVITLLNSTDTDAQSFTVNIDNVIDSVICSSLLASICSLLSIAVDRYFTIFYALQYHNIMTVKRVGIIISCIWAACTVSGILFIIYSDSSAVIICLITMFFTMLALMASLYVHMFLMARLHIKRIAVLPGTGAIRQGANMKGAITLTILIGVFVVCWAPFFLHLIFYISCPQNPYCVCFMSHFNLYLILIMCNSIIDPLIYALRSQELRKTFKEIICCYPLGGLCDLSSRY
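Material: U2OS-MC4R stable cell line | Reagent: Melanotan II challenge after compound preincubation | Doses: One concentration, 6.5 µM nominal | Incubation: 30-min compound preincubation, 1-h Melanotan II challenge, 1-h detection, room temperature | Signal: TR-FRET cAMP assay | Replicates: One well per compound, no replicates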
OPRM1-OPRD1 inv – mu-delta opioid heterodimer inverse agonism; cell-based MOR-DOR heterodimer luminescence; inhibition, % at 9.3 µM; 0.21% of 340,000 active; AID 504357; in the data active = inhibition above about 22%, passing the limit was not always enough;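 note: 0% = cells with DMSO and 100% = wells without cells with DMSO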
MC4R ag barr – agonists of human melanocortin 4 receptor (MC4R) beta-arrestin. 0.98% of 360,000 active. activation, % at 8.9 µM. AID 540308. P32245. U2OS MC4R beta-arrestin complementation, luminescence; percent of melanotan II response, DMSO zero;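 active = activation above a per-plate cutoff, the mean activation of sample wells on that plate plus 3 SD, cut at about 8% in these data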
HTR5A ag – activates human HTR5A in OPRM1-OPRD1 agonist counter-screen; activation, % at 9.3 µM; P47898; 0.61% of 340,000 active; HTR5A agonist assay, luminescence, cell-based; in the data active = activation mostly above about 9.5%, no sharp cut-off; inactive = mostly below about 7.6%;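 note: 0% = cells with vehicle only and 100% = reference agonist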
Target sequence (P47898 whole entry, looked up): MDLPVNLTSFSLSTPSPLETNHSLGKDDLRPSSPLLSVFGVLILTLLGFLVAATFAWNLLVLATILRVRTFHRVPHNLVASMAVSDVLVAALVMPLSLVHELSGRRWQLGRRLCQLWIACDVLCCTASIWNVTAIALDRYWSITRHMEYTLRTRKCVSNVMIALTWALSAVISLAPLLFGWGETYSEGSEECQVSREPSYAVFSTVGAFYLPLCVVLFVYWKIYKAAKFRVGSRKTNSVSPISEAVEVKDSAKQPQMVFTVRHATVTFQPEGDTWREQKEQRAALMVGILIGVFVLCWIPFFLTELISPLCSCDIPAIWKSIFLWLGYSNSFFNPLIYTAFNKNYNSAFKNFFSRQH
HTR5A inv ctr – HTR5A inverse agonism, opioid heterodimer counter-screen | HTR5A cell line, luminescence | 0.083% of 340,000 active | inhibition, % at 9.3 µM | P47898; in the data active = inhibition mostly above about 23%, no sharp cut-off; inactive = mostly below about 18%;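 note: 0% = cells with DMSO and 100% = no-cell wells with DMSO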
MOR-DOR ag – agonists of human mu-delta opioid receptor heterodimerization. P35372+P41143. cells, OPRM1-OPRD1 heterodimerization, luminescence. activation, % at 9.3 µM. 0.3% of 340,000 active; in the data active = activation above about 18%;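 note: 0% = vehicle-treated cells and 100% = reference agonist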
U2OS cAMP counter – counter-screen for MC4R antagonists: nonselective cAMP signaling inhibitors | shares compounds with MC4R antagonist | parental U2OS, forskolin cAMP, LANCE TR-FRET | inhibition, % at 6.5 µM | 26% of 1,600 active;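 active = mean inhibition over triplicates above the low-control well mean plus 3 SD, set per campaign, cut at about 13% in these data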;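 note: signal is single emission at 671 nm which falls as cellular cAMP rises; 0% = forskolin-stimulated wells and 100% = buffer without forskolin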
MC4R cAMP antag – human MC4R cAMP antagonism confirmation. inhibition, % at 6.5 µM. AID 602195. MC4R-expressing cells, MTII-stimulated cAMP, TR-FRET. shares compounds with MC4R antagonist. 27% of 1,600 active; in the data active = inhibition above about 29%;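 note: 0% = agonist stimulated wells alone and 100% = agonist stimulated wells plus saturating reference antagonist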
MC4R barr ag – human MC4R beta-arrestin agonism confirmation. shares compounds with MC4R ag barr. U2OS MC4R beta-arrestin recruitment, luminescence; scaled DMSO 0%, Melanotan II 100%. activation, % at 8.9 µM. 31% of 2,400 active. AID 602192;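 active = mean activation across replicates above the hit cutoff set in the earlier primary screen, cut at about 8% in these data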
MOR DOR agonist – activates mu-delta opioid heterodimer, MC4R agonist counter-screen. shares compounds with MC4R ag barr. U2OS PathHunter beta-arrestin, beta-gal luminescence; percent of deltorphin B response, DMSO zero. activation, % at 9.2 µM. 5.8% of 2,400 active;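 active = mean activation across replicates exceeds the hit threshold derived in the earlier primary screen, cut at about 18% in these data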;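 note: 100% = deltorphin B at 0.9 µM final and 0% = DMSO alone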
* = called active by the depositor; · = not tested or not shown.

SMILES | MC4R antagonist | OPRM1-OPRD1 inv | MC4R ag barr | HTR5A ag | HTR5A inv ctr | MOR-DOR ag | U2OS cAMP counter | MC4R cAMP antag | others
O=C1NC(=O)C(=Cc2ccc(-c3ccc(F)cc3O)o2)C(=O)N1 | 53.5* | 8.3 | 1.6 | 2.5 | -9.6 | -1.5 | 13.2* | 29.5*
O=C1C=C2C=C[C@@H]3CC2(O1)[C@H]1CCCCN31 | 6.5 | 12.5 | -0.2 | -2.4 | -0.3 | -2.3 | · | ·
CC(C)(C)c1cc(OC(=O)Cc2ccccc2)ccc1O | 2.6 | -50.5 | 10.4* | 14.7 | -40.9 | 9.8 | · | · | MC4R barr ag=6.3;MOR DOR agonist=13.6
Cc1ccccc1N1C(=O)NC(=O)/C(=C\c2cnn(-c3ccccc3)c2)C1=O | 41.4* | 3.2 | -2.5 | -0.3 | -10.2 | -0.7 | 13.8* | 13.7
O=C1NC(=O)C(=Cc2ccc(-c3ccc(Cl)cc3)o2)C(=O)N1 | 43.7* | 10.4 | 0.8 | 0.4 | 7.7 | -2.3 | 41.5* | 68.2*
C[C@]12CC[C@H](OS(=O)(=O)O)CC1=CC[C@@H]1[C@@H]2CC[C@]2(C)C(=O)CC[C@@H]12 | -0.2 | 13.3 | -0.8 | 1.3 | -4.6 | -2.5 | · | ·
NC(=O)c1ccc(N=Cc2c(O)n(Cc3ccco3)c(=O)[nH]c2=O)cc1 | -10.4 | 11.4 | 0.9 | 1.1 | -3.5 | -2.2 | · | ·
Cc1ccc2c(c1)C1CN(C)CCC1N2C(=O)c1cn(-c2ccccc2)nc1-c1ccccc1 (centres undefined) | -1.4 | · | -1.5 | · | · | · | · | ·
COc1ccccc1OP(=O)(Nc1ccc(Br)cc1)Oc1ccccc1OC | 5.4 | -46.3 | 18.2* | -3.6 | 13.7 | 9.2 | · | · | MC4R barr ag=-1.4;MOR DOR agonist=7.6
Cc1ccc(/C=C2\C(=O)NC(=O)N(CCc3ccc(F)cc3)C2=O)o1 | -5.9 | -13.3 | 1.2 | 3.3 | -8.8 | 1.8 | · | ·
COC(=O)C1=C(c2ccccc2OCc2ccccc2)C[C@@H]2CC[C@H]1N2C(=O)NCc1ccc(F)cc1 | 2.1 | 6.5 | -1.9 | 3.6 | -10.6 | -1.1 | · | ·
COc1cc(/C=C2\C[C@H]3[C@@H]4CC=C5C[C@@H](N6CCCC6)CC[C@]5(C)[C@H]4CC[C@]3(C)[C@H]2O)cc(OC)c1OC | -6.3 | 8.5 | 0.2 | 2.7 | -10.5 | -1.8 | · | ·
Cc1cc(/C=C2\C(=O)NC(=O)N(Cc3ccco3)C2=O)c(C)n1-c1ccc(O)cc1 | 30.2* | -13.7 | 1.1 | 0.7 | 0.7 | 2.8 | 2.0 | 8.5
CC(C)CCNC(=O)c1c(N)n(Cc2ccc3c(c2)OCO3)c2nc3ccccc3nc12 | -4.1 | -29.4 | 13.4* | 6.7 | 3.7 | 5.4 | · | · | MC4R barr ag=8.4*;MOR DOR agonist=4.1
Cc1ccccc1[N+](=O)[O-] | 10.1 | 5.3 | -1.0 | -1.3 | 5.3 | -1.0 | · | ·
CCN(CC)c1ccc(N=Cc2c(O)n(Cc3ccco3)c(=O)[nH]c2=O)cc1 | 12.6 | -34.7 | 11.3* | -2.8 | -15.3 | 7.1 | · | · | MC4R barr ag=-0.7;MOR DOR agonist=4.7
COc1ccc(OC)c(-n2c(O)c(C=Nc3c(C)n(C)n(-c4ccccc4)c3=O)c(=O)[nH]c2=S)c1 | 6.7 | · | -0.1 | · | · | · | · | ·
CC12CCC3C(CC=C4CC5(CCC43C)OCCO5)C1CCC2=O (centres undefined) | 29.8* | 4.2 | -0.4 | -0.5 | 1.4 | -0.8 | -0.4 | 4.9
O=P(NC(c1ccccc1)c1ccccc1)(Oc1ccccc1)Oc1ccccc1 | 1.1 | -15.3 | 11.3* | 2.4 | -9.5 | 2.5 | · | · | MC4R barr ag=-0.4;MOR DOR agonist=8.4
CC(C)CNC(=O)c1c(N)n(Cc2ccc3c(c2)OCO3)c2nc3ccccc3nc12 | -3.5 | -5.3 | 10.7* | 0.1 | -2.7 | 0.8 | · | · | MC4R barr ag=9.2*;MOR DOR agonist=3.6
O=C1NCCN2CCCC12 (centres undefined) | 12.0 | 13.5 | 0.2 | -1.4 | 4.8 | -2.5 | · | ·
Cc1ccc(Cn2nc(C)c(C=O)c2Cl)cc1 | 30.6* | -1.2 | -0.1 | -0.6 | 1.6 | 0.2 | -5.0 | -6.2
COC(=O)c1c2[n+](cc3cc(OC)c(OC)cc13)CCc1cc(OC)c(OC)cc1-2 | -9.7 | -4.3 | -0.9 | 7.8 | -1.4 | 0.9 | · | ·
O=C1NC(=O)C(=Cc2ccc(Sc3ccccc3)o2)C(=O)N1 | 2.3 | -24.6 | -2.5 | -7.4 | 20.9 | 4.8 | · | ·
CCCNC(=O)c1c(N)n(Cc2ccc3c(c2)OCO3)c2nc3ccccc3nc12 | -19.6 | -3.5 | 0.5 | -4.6 | 7.8 | 0.7 | · | ·
Cc1cc2ccccc2c(=O)n1CC(=O)NCC(=O)N1CCC2(CC1)OCCO2 | 14.9 | 10.9 | 0.8 | 1.1 | 17.9 | -2.2 | · | ·
O=C1NC(=O)N(Cc2ccccc2Cl)C(=O)/C1=C/c1cccs1 | 35.8* | -5.5 | -2.8 | 1.9 | -5.0 | 1.1 | 16.5* | 29.7*
O=C1NC(=O)N(Cc2ccc(F)cc2)C(=O)/C1=C/c1cccs1 | 68.2* | -1.5 | -1.4 | 7.8 | 12.2 | 0.3 | 10.1 | 6.3
O=C(Cc1ccccc1)Oc1cccc(N2C(=O)CCC2=O)c1 | -1.8 | 13.7 | -0.8 | 3.4 | -9.7 | -2.5 | · | ·
